Assay results published in ChEMBL document CHEMBL1139385, “Structural analysis of ARC-type inhibitor (ARC-1034) binding to protein kinase A catalytic subunit and rational design of bisubstrate analogue inhibitors of basophilic protein kinases” (J Med Chem, 2009).
Where a SMILES comes first, the peptide text is derived from it. [ ]: non-standard residue; d: D form. The star is where a group is joined. Adenosine(5'-uronoyl) = Nc1ncnc2c1ncn2[C@@H]1O[C@H](C(=O)*)[C@@H](O)[C@H]1O; Ahx = NCCCCCC(=O)O

Legend:
[1] = target: Calcium/calmodulin-dependent protein kinase type II subunit beta (Homo sapiens) (UniProt Q13554); test: Inhibition of CaMK2beta at 100 nM relative to control
In short: (§1)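 Activity is expressed as percent inhibition versus control incubations lacking inhibitor. Values are means of duplicate determinations.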

[2] = target: Maternal embryonic leucine zipper kinase (Homo sapiens) (UniProt Q14680); test: Inhibition of MELK at 100 nM relative to control; in short: as §1
[3] = target: Ribosomal protein S6 kinase alpha-5 (Homo sapiens) (UniProt O75582); test: Inhibition of MSK1 at 100 nM relative to control; in short: as §1
Ribosomal protein S6 kinase alpha-5 (Homo sapiens), sequence (O75582 whole entry, looked up): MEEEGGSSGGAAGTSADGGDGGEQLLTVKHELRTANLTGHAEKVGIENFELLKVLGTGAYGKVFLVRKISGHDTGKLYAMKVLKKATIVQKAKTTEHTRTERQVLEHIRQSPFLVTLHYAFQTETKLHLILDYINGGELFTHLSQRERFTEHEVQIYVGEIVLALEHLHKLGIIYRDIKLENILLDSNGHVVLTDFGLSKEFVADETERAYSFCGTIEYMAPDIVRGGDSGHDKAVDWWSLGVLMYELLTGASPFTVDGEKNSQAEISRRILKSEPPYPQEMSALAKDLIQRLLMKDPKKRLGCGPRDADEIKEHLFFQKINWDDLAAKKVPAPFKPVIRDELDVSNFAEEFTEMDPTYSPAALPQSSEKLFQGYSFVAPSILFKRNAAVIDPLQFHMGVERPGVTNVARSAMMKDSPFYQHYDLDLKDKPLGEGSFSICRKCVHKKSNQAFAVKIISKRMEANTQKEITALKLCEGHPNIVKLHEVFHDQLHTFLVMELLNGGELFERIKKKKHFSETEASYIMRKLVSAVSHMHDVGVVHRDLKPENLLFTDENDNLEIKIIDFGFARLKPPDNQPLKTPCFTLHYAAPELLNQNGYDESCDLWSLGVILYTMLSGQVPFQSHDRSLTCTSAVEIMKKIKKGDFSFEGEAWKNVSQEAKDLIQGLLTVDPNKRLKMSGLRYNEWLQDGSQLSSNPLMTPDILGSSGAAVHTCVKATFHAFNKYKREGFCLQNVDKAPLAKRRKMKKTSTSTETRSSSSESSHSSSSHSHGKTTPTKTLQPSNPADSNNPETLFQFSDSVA

[4] = target: Ribosomal protein S6 kinase alpha-4 (Homo sapiens) (UniProt O75676); test: Inhibition of MSK2 at 100 nM relative to control; in short: as §1
Ribosomal protein S6 kinase alpha-4 (Homo sapiens), sequence (O75676 whole entry, looked up): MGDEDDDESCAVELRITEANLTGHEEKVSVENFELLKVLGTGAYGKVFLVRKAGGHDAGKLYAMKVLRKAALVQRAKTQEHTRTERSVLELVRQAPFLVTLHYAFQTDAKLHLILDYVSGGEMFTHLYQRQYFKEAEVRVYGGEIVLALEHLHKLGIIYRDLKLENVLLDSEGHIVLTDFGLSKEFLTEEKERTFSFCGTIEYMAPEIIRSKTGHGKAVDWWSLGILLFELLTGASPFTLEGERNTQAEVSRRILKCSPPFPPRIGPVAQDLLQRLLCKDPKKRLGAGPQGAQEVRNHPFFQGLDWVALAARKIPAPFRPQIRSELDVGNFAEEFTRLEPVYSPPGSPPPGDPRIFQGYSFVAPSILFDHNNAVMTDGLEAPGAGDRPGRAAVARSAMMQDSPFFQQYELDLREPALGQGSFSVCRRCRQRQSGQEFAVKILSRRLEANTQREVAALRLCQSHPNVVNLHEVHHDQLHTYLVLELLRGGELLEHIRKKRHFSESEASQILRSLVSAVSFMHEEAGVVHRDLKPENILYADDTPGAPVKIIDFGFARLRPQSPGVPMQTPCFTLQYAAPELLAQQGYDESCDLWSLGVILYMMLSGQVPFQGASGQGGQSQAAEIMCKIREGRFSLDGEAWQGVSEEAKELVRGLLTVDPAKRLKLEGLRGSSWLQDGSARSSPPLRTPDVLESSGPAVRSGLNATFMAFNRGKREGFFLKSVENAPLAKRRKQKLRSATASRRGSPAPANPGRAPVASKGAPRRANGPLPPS

[5] = target: Serine/threonine-protein kinase PAK 3 (Homo sapiens) (UniProt O75914); test: Inhibition of PAK3 at 100 nM relative to control; in short: as §1
Serine/threonine-protein kinase PAK 3 (Homo sapiens), sequence (O75914 whole entry, looked up): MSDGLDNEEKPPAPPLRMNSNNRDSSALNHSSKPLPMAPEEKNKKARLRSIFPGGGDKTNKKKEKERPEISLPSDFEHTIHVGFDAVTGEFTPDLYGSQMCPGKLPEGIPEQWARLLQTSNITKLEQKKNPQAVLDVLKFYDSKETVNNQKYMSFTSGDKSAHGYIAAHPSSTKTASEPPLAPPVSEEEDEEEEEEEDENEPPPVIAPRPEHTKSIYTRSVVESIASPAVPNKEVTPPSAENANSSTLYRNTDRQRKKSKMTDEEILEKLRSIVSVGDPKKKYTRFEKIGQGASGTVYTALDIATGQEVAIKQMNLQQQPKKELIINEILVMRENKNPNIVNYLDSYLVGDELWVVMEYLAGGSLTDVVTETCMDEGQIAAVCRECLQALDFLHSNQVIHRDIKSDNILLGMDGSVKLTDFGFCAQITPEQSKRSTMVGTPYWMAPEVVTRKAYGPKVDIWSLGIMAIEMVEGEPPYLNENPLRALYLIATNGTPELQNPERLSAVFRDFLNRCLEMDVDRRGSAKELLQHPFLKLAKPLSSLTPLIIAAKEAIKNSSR

[6] = target: Serine/threonine-protein kinase PAK 4 (Homo sapiens) (UniProt O96013); test: Inhibition of PAK4 at 100 nM relative to control; in short: as §1
[7] = target: Serine/threonine-protein kinase pim-1 (Homo sapiens) (UniProt P11309); test: Inhibition of PIM1 at 100 nM relative to control; in short: as §1
Serine/threonine-protein kinase pim-1 (Homo sapiens), sequence (P11309 whole entry, looked up): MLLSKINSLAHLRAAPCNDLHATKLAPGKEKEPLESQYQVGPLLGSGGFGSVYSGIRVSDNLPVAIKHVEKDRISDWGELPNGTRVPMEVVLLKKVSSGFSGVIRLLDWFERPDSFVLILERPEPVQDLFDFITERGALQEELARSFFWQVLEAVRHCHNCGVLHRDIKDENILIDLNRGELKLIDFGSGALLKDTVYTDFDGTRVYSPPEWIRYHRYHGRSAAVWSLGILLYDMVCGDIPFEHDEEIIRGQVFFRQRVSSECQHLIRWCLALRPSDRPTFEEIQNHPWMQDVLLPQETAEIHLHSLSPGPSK

[8] = target: Protein kinase C zeta type (Homo sapiens) (UniProt Q05513); test: Inhibition of PKCzeta at 100 nM relative to control; in short: as §1
[9] = target: Serine/threonine-protein kinase D2 (Homo sapiens) (UniProt Q9BZL6); test: Inhibition of PKD2 at 100 nM relative to control; in short: as §1
Serine/threonine-protein kinase D2 (Homo sapiens), sequence (Q9BZL6 whole entry): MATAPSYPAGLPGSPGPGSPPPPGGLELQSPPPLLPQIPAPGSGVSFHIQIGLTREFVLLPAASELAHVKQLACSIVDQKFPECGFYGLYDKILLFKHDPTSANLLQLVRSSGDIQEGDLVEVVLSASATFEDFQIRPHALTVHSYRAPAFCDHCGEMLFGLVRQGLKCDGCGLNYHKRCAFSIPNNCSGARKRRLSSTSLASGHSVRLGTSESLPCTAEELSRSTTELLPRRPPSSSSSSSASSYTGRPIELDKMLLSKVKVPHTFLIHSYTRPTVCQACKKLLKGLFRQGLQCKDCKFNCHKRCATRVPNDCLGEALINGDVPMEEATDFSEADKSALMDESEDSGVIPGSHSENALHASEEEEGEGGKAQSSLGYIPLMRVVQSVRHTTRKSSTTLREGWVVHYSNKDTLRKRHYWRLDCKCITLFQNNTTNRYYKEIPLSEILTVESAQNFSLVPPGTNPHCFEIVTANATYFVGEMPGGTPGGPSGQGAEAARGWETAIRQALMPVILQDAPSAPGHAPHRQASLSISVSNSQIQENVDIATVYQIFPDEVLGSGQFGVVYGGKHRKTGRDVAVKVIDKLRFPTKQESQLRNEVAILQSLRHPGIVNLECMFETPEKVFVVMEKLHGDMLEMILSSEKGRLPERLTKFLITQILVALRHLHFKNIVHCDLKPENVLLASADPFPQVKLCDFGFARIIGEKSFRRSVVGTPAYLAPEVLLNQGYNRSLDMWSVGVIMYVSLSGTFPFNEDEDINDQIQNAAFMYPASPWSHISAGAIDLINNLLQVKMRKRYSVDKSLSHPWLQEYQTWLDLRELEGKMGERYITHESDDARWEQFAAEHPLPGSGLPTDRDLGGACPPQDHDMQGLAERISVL

[10] = target: cGMP-dependent protein kinase 1 (Homo sapiens) (UniProt Q13976); test: Inhibition of PKG1 at 100 nM relative to control; in short: as §1
cGMP-dependent protein kinase 1 (Homo sapiens), sequence (Q13976 whole entry): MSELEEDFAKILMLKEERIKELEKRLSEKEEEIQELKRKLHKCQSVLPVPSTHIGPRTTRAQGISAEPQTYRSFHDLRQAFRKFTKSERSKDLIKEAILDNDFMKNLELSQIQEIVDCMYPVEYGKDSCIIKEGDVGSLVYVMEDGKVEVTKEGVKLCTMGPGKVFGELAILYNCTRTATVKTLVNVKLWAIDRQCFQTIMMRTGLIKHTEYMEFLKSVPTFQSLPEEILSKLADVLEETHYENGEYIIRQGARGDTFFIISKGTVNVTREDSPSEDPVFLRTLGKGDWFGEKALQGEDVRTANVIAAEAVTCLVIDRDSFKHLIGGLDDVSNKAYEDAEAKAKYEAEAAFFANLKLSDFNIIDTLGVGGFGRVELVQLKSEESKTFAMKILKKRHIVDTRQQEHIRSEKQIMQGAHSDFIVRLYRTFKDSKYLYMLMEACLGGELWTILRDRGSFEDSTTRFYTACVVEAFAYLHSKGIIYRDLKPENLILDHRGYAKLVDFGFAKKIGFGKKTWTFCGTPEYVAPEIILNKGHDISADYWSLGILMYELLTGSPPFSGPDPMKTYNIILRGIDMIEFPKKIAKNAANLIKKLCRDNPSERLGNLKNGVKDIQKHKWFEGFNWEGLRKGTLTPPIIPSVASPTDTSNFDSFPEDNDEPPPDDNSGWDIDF

[11] = target: Rho-associated protein kinase 1 (Homo sapiens) (UniProt Q13464); test: Inhibition of ROCK1 at 100 nM relative to control; in short: as §1
[12] = target: Ribosomal protein S6 kinase alpha-2 (Homo sapiens) (UniProt Q15349); test: Inhibition of RSK3 at 100 nM relative to control; in short: as §1
Ribosomal protein S6 kinase alpha-2 (Homo sapiens), sequence (Q15349 whole entry): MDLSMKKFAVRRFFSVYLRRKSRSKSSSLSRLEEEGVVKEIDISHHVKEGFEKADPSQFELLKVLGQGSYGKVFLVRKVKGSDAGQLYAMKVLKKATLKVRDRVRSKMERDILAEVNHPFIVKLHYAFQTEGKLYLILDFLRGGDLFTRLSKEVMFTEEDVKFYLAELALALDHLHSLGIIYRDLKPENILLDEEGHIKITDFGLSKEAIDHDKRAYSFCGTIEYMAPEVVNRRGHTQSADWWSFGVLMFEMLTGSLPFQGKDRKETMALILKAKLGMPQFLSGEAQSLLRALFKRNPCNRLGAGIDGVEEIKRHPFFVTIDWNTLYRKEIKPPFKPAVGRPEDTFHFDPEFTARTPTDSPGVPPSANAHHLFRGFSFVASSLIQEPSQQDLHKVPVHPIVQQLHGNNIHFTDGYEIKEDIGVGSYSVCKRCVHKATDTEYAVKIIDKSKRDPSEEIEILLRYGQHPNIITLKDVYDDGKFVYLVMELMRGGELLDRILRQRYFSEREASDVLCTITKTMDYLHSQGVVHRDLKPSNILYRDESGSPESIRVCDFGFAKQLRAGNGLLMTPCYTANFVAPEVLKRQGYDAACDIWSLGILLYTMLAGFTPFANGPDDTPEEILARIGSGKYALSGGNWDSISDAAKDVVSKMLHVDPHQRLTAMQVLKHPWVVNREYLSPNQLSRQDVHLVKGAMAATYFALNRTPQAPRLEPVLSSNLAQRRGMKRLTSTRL

N=C(N)NCCC[C@@H](NC(=O)[C@@H](CCCNC(=N)N)NC(=O)[C@@H](CCCNC(=N)N)NC(=O)[C@@H](CCCNC(=N)N)NC(=O)[C@@H](CCCNC(=N)N)NC(=O)[C@@H](CCCNC(=N)N)NC(=O)CCCCCNC(=O)[C@@H](CCCCN)NC(=O)CCCCCNC(=O)[C@H]1O[C@@H](n2cnc3c(N)ncnc32)[C@H](O)[C@@H]1O)C(N)=O ({Adenosine(5'-uronoyl)-Ahx}-[dK][Ahx][dR][dR][dR][dR][dR][dR]-NH2)
inhibition [1]: 16%
inhibition [2]: 84%
inhibition [3]: 105%
inhibition [4]: 109%
inhibition [5]: 74%
inhibition [6]: 81%
inhibition [7]: 96%
inhibition [8]: 53%
inhibition [9]: 37%
inhibition [10]: 58%
inhibition [11]: 105%
inhibition [12]: 99%
